Reference: ChEMBL document CHEMBL5325481, “Examination of the Impact of Triazole Position within Linkers on Solubility and Lipophilicity of a CDK9 Degrader Series” (ACS Med Chem Lett, 2023)
Converted amounts (≈) assume the structure as drawn.

How the values were obtained:
[1] = Kinetic solubility of the compound at pH 7.4 incubated for 1.5 hrs under shaking condition by UV plate reader analysis; format: physicochemical; conditions: buffer, read-out: Kinetic_solubility
[2] = Lipophilicity, logK of compound at pH 7.7 in presence of 80% acetonitrile by HPLC analysis; format: physicochemical; conditions: buffer
MV4-11 [3] = assay: Antiproliferative activity against human MV4-11 cells assessed as inhibition of cell growth measured after 48 hrs by MTS assay; format: functional, cell-based; conditions: MV4-11, 48 h
MV4-11 [4] = assay: Antiproliferative activity against human MV4-11 cells assessed as inhibition of cell growth measured after 48 hrs in presence of human serum by MTS assay; format: functional
Outline: (§1)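 MV4-11 AML cells exposed to compound, with growth medium supplemented with either human serum or fetal bovine serum. Cytotoxicity IC50 was determined in each serum condition. The serum shift is the change in activity between human serum and fetal bovine serum.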

MV4-11 [5] = assay: Antiproliferative activity against human MV4-11 cells assessed as inhibition of cell growth measured after 48 hrs in presence of fetal bovine serum by MTS assay; format: functional; outline: as §1
MV4-11 [6] = assay: Antiproliferative activity against human MV4-11 cells assessed as fold decrease in cell growth measured after 48 hrs in presence of human serum by MTS assay; format: functional; outline: as §1
[7] = biological target: T1, Protein cereblon/Cyclin-dependent kinase 9 (Homo sapiens, UniProt P50750+Q96SW2); assay: PROTAC activity at CRBN/CDK9 in human MOLM-13 cells assessed as induction of CDK9 degradation incubated for 6 hrs by Western blot analysis
Target sequence in this assay (P50750 whole entry): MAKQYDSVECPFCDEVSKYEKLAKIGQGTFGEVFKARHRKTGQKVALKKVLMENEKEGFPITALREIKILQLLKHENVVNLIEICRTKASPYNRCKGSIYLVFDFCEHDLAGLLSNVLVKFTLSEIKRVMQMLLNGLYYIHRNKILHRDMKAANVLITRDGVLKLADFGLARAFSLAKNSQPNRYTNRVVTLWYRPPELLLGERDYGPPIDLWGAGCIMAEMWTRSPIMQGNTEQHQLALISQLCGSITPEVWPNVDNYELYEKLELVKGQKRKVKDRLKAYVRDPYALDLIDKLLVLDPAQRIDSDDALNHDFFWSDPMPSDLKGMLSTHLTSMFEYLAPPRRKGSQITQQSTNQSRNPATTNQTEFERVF
Target sequence in this assay (Q96SW2 whole entry): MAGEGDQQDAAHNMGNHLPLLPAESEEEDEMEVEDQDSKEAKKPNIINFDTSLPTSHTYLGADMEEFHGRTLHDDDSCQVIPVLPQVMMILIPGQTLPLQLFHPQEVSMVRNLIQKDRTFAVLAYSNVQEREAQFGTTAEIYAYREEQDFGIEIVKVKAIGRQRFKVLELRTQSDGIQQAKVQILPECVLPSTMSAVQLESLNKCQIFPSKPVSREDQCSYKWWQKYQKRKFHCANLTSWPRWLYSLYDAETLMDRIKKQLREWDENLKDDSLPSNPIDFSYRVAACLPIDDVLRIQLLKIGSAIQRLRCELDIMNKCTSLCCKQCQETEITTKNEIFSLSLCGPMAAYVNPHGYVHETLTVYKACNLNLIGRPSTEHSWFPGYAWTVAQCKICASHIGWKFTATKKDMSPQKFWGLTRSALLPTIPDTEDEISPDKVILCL

[8] = biological target: T1, Protein cereblon/Cyclin-dependent kinase 9; assay: PROTAC activity at CRBN/CDK9 in human MOLM-13 cells assessed as induction of CDK9 degradation by measuring maximal efficacy at 0.01 to 5 uM incubated for 6 hrs by Western blot analysis relative to control; conditions: dose 0.01-5 µM
Target sequence in this assay (P50750 whole entry, looked up): as the sequence (P50750 whole entry) above
Target sequence in this assay (Q96SW2 whole entry, looked up): as the sequence (Q96SW2 whole entry) above

[9] = Aqueous solubility of the compound; format: physicochemical

Compound	solubility kinetic at 1.5 h [1]	log K [2]	IC50 (MV4-11 [3]; read-out: IC50)	IC50 (MV4-11 [3]; read-out: pIC50 (converted))	DC50 [7]	Emax [8]	solubility [9]	EC (MV4-11 [4])	EC (MV4-11 [5])	fold change (FC) (MV4-11 [6])
O=C1CCC(N2C(=O)c3cccc(OCCCCCn4cc(CCCCCN5CCC(NC(=O)c6n[nH]cc6NC(=O)c6c(Cl)cccc6Cl)CC5)nn4)c3C2=O)C(=O)N1 (configuration not stated)	13.2 µM (≈ 11.4 µg/mL)	0.112	130 nM	126 nM	950 nM	68.5%	13.2 µM (≈ 11.4 µg/mL)			
O=C1CCC(N2C(=O)c3cccc(OCCCCCCCCn4cc(CCCCCCN5CCC(NC(=O)c6n[nH]cc6NC(=O)c6c(Cl)cccc6Cl)CC5)nn4)c3C2=O)C(=O)N1 (configuration not stated)	2.38 µM (≈ 2.18 µg/mL)	0.184	70 nM	79.4 nM	70 nM	86.2%				
O=C1CCC(N2C(=O)c3cccc(OCCCCn4cc(CCCCCN5CCC(NC(=O)c6n[nH]cc6NC(=O)c6c(Cl)cccc6Cl)CC5)nn4)c3C2=O)C(=O)N1 (configuration not stated)	31.3 µM (≈ 26.5 µg/mL)	0.106	190 nM	200 nM	400 nM	58.6%				
O=C1CCC(N2C(=O)c3cccc(OCCCCn4cc(CCCCN5CCC(NC(=O)c6n[nH]cc6NC(=O)c6c(Cl)cccc6Cl)CC5)nn4)c3C2=O)C(=O)N1 (configuration not stated)	40.9 µM (≈ 34.1 µg/mL)	0.084	190 nM	200 nM	70 nM	79.1%	≥ 40 µM	69.3 nM	190.1 nM	3
O=C(NC1CCNCC1)c1n[nH]cc1NC(=O)c1c(Cl)cccc1Cl [AT-7519]	512 µM (≈ 196 µg/mL)	0.134	120 nM	126 nM						
O=C1CCC(N2C(=O)c3cccc(OCCCCCCCCn4cc(CCN5CCC(NC(=O)c6n[nH]cc6NC(=O)c6c(Cl)cccc6Cl)CC5)nn4)c3C2=O)C(=O)N1 (configuration not stated)	5.65 µM (≈ 4.87 µg/mL)	0.146	50 nM	50.1 nM	60 nM	88.3%	5.65 µM (≈ 4.87 µg/mL)	881.9 nM	46.9 nM	20
O=C1CCC(N2C(=O)c3cccc(OCCCCCCCn4cc(CCCCCCCN5CCC(NC(=O)c6n[nH]cc6NC(=O)c6c(Cl)cccc6Cl)CC5)nn4)c3C2=O)C(=O)N1 (configuration not stated)	4.7 µM (≈ 4.31 µg/mL)	0.176	60 nM	63.1 nM	60 nM	78%				

Continued, in another order:

solubility kinetic at 1.5 h [1]	log K [2]	IC50 (MV4-11 [3]; read-out: IC50)	IC50 (MV4-11 [3]; read-out: pIC50 (converted))	DC50 [7]	Emax [8]	solubility [9]	Compound	EC (MV4-11 [4])	EC (MV4-11 [5])	fold change (FC) (MV4-11 [6])
3.42 µM (≈ 3.14 µg/mL)	0.197	10 nM	7.94 nM	40 nM	88.6%		O=C1CCC(N2C(=O)c3cccc(OCCCCn4cc(CCCCCCCCCCN5CCC(NC(=O)c6n[nH]cc6NC(=O)c6c(Cl)cccc6Cl)CC5)nn4)c3C2=O)C(=O)N1 (configuration not stated)	28.6 nM	8.8 nM	3
5.46 µM (≈ 4.86 µg/mL)	0.14	50 nM	50.1 nM	100 nM	70.1%		O=C1CCC(N2C(=O)c3cccc(OCCCCCCCn4cc(CCCCCN5CCC(NC(=O)c6n[nH]cc6NC(=O)c6c(Cl)cccc6Cl)CC5)nn4)c3C2=O)C(=O)N1 (configuration not stated)			
12.9 µM (≈ 11.1 µg/mL)	0.116	70 nM	79.4 nM	100 nM	75.3%	12.9 µM (≈ 11.1 µg/mL)	O=C1CCC(N2C(=O)c3cccc(OCCCCn4cc(CCCCCCN5CCC(NC(=O)c6n[nH]cc6NC(=O)c6c(Cl)cccc6Cl)CC5)nn4)c3C2=O)C(=O)N1 (configuration not stated)			
12.4 µM (≈ 10.5 µg/mL)	0.1	240 nM	251 nM	130 nM	67.5%		O=C1CCC(N2C(=O)c3cccc(OCCCCCn4cc(CCCCN5CCC(NC(=O)c6n[nH]cc6NC(=O)c6c(Cl)cccc6Cl)CC5)nn4)c3C2=O)C(=O)N1 (configuration not stated)			
